{
  "source": "ChEMBL document CHEMBL1124462",
  "about": "“Synthesis, DNA binding, and biological evaluation of synthetic precursors and novel analogues of netropsin” (J Med Chem, 1989)",
  "key": {"[1]": {"test_system": "Vero", "test": "Minimum cytotoxic concentration required to cause a microscopically detectable alteration of normal cell morphology and show antiviral activity in african green monkey (Vero B) cells", "type": "functional", "details": "Chlorocebus sabaeus"}, "[2]": {"test_system": "Raji", "test": "Inhibition of Human B-Lymphoblast Raji cell proliferation", "type": "functional", "details": "read-out: CD50 (the source's name)"}, "[3]": {"test_system": "HeLa", "test": "Minimum inhibitory concentration required to reduce Coxsackie virus B4 induced cytopathogenicity by 50% in HeLa cells", "type": "functional", "details": "Homo sapiens", "method_in_brief": "(§1)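 Cell cultures (PRK, HeLa or Vero B) are infected at 100 × CCID50. Cytopathogenicity is recorded once it reaches completion in the untreated virus-infected controls. The minimum inhibitory concentration is given in μg/mL.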"}, "[4]": {"test_system": "HeLa", "test": "Minimum cytotoxic concentration required to cause a microscopically detectable alteration of normal cell morphology and show antiviral activity in HeLa cells", "type": "functional", "details": "Homo sapiens", "method_in_brief": "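HeLa cell cultures exposed to compound for the same duration as the antiviral assay, then examined microscopically. The minimum cytotoxic concentration is the lowest level causing detectable alteration of normal cell morphology. Values are in μg/mL.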"}, "[5]": {"test_system": "L1210", "test": "Dose required to inhibit Murine leukemia (L1210) cell proliferation by 50%", "type": "functional", "details": "Mus musculus, read-out: CD50 (the source's name)"}, "[6]": {"test_system": "Human alphaherpesvirus 2", "test": "Minimum inhibitory concentration required to reduce herpes simplex virus-2(G) induced cytopathogenicity by 50% in primary rabbit kidney cells (PRK)", "type": "functional", "method_in_brief": "as §1"}, "[7]": {"test_system": "Human alphaherpesvirus 1", "test": "Minimum inhibitory concentration required to reduce herpes simplex virus-1 (KOS) induced cytopathogenicity by 50% in primary rabbit kidney cells(PRK)", "type": "functional", "method_in_brief": "as §1"}, "[8]": {"test_system": "Vesicular stomatitis virus", "test": "Minimum inhibitory concentration required to reduce vesicular stomatitis virus induced cytopathogenicity by 50% in primary rabbit kidney cells (PRK)", "type": "functional"}, "[9]": {"species": "Oryctolagus cuniculus", "test": "Minimum cytotoxic concentration required to cause a microscopically detectable alteration of normal cell morphology and show antiviral activity in primary rabbit kidney (PRK) cells", "type": "functional"}, "[10]": {"test": "Dose required to inhibit Human T-Lymphoblast (Molt/4F) cell proliferation by 50%", "type": "functional", "details": "read-out: CD50 (the source's name)"}, "[11]": {"test_system": "Sindbis virus", "test": "Minimum inhibitory concentration required to reduce Sindbis virus induced cytopathogenicity by 50% in african green monkey (VeroB) cells", "type": "functional", "method_in_brief": "as §1"}, "[12]": {"test_system": "Vero", "test": "Minimum inhibitory concentration required to reduce parainfluenza virus-3 induced cytopathogenicity by 50% in african green monkey (VeroB) cells", "type": "functional, Human respirovirus 3", "details": "Chlorocebus sabaeus", "method_in_brief": "as §1"}, "[13]": {"test_system": "Mammalian orthoreovirus 1", "test": "Minimum inhibitory concentration required to reduce reovirus-1 induced cytopathogenicity by 50% in african green monkey (VeroB)cells", "type": "functional", "method_in_brief": "as §1"}, "[14]": {"test_system": "Semliki Forest virus", "test": "Minimum inhibitory concentration required to reduce semliki forest virus induced cytopathogenicity by 50% in african green monkey (VeroB) cells", "type": "functional", "method_in_brief": "as §1"}, "[15]": {"test_system": "Nucleic Acid", "test": "Association constant against the polynucleotide poly(dA-dT)", "type": "nucleic-acid assay", "method_in_brief": "(§2)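 Competition with ethidium bromide binding at 25 °C in 0.01 M cacodylate buffer, pH 7.0, with 1.26 μM ethidium bromide and 1 μM polynucleotide. Bound ethidium is estimated from its fluorescence increase (V = 34 for poly(dA-dT), 25 for poly(dG-dC)). IC50 for 50% ethidium displacement comes from a fitted competition sigmoid. Kapp is calculated from IC50 assuming a binding size of four base pairs.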"}, "[16]": {"test_system": "Nucleic Acid", "test": "Association constant against polynucleotide poly (dG-dC)", "type": "nucleic-acid assay", "method_in_brief": "as §2"}, "[17]": {"test_system": "Vero", "test": "Minimum inhibitory concentration required to reduce Coxsackie virus B4 induced cytopathogenicity by 50% in african green monkey (VeroB) cells", "type": "functional, Coxsackievirus B4", "details": "Chlorocebus sabaeus", "method_in_brief": "as §1"}, "[18]": {"test_system": "HeLa", "test": "Minimum inhibitory concentration required to reduce vesicular stomatitis virus induced cytopathogenicity by 50% in HeLa cells", "type": "functional", "details": "Homo sapiens"}, "[19]": {"test_system": "Raji", "test": "Dose required to inhibit Human B-Lymphoblast (Raji) cell proliferation by 50%", "type": "functional", "details": "read-out: CD50 (the source's name)"}, "[20]": {"test_system": "HeLa", "test": "Minimum inhibitory concentration required to reduce polio virus -1 induced cytopathogenicity by 50% in HeLa cells", "type": "functional", "details": "Homo sapiens"}, "[21]": {"test_system": "Nucleic Acid", "test": "Association constant against the polynucleotide poly (dA-dT).", "type": "nucleic-acid assay", "method_in_brief": "as §2"}},
  "data": [
    {"smiles": "Cn1cc(NC(=O)c2cc([N+](=O)[O-])cn2C)cc1C(=O)NCCC#N", "values": [
      {"measurement": "MCC", "setting": "[1]", "value": "> 40", "unit": "µg/mL"},
      {"measurement": "CC50", "setting": "[2]", "value": "> 100", "unit": "µg/mL"},
      {"measurement": "MIC", "setting": "[3]", "value": "> 10", "unit": "µg/mL"},
      {"measurement": "MCC", "setting": "[4]", "value": "> 40", "unit": "µg/mL"},
      {"measurement": "CC50", "setting": "[5]", "value": "> 100", "unit": "µg/mL"},
      {"measurement": "MIC", "setting": "[6]", "value": "> 10", "unit": "µg/mL"},
      {"measurement": "MIC", "setting": "[7]", "value": "> 10", "unit": "µg/mL"},
      {"measurement": "MIC", "setting": "[8]", "value": "> 10", "unit": "µg/mL"},
      {"measurement": "MCC", "setting": "[9]", "value": ">40", "unit": "µg/mL"},
      {"measurement": "CC50", "setting": "[10]", "value": "> 100", "unit": "µg/mL"},
      {"measurement": "MIC", "setting": "[11]", "value": "> 10", "unit": "µg/mL"},
      {"measurement": "MIC", "setting": "[12]", "value": "> 10", "unit": "µg/mL"},
      {"measurement": "MIC", "setting": "[13]", "value": "> 10", "unit": "µg/mL"},
      {"measurement": "MIC", "setting": "[14]", "value": "> 10", "unit": "µg/mL"},
      {"measurement": "K app", "setting": "[15]", "value": "< 100", "unit": "M⁻¹"},
      {"measurement": "K app", "setting": "[16]", "value": "< 100", "unit": "M⁻¹"},
      {"measurement": "MIC", "setting": "[17]", "value": "> 10", "unit": "µg/mL"}
    ]},
    {"smiles": "Nc1ncnc2c1ncn2C[C@H](O)CO", "note": "[(S)-DHPA]", "values": [
      {"measurement": "MCC", "setting": "[1]", "value": "> 400", "unit": "µg/mL"},
      {"measurement": "MIC", "setting": "[3]", "value": "> 400", "unit": "µg/mL"},
      {"measurement": "MIC", "setting": "[18]", "value": 20, "unit": "µg/mL"},
      {"measurement": "MCC", "setting": "[4]", "value": "> 400", "unit": "µg/mL"},
      {"measurement": "MIC", "setting": "[6]", "value": "> 400", "unit": "µg/mL"},
      {"measurement": "MIC", "setting": "[7]", "value": "> 400", "unit": "µg/mL"},
      {"measurement": "MIC", "setting": "[8]", "value": 70, "unit": "µg/mL"},
      {"measurement": "MCC", "setting": "[9]", "value": ">400", "unit": "µg/mL"},
      {"measurement": "MIC", "setting": "[11]", "value": "> 400", "unit": "µg/mL"},
      {"measurement": "MIC", "setting": "[12]", "value": 7, "unit": "µg/mL"},
      {"measurement": "MIC", "setting": "[13]", "value": 20, "unit": "µg/mL"},
      {"measurement": "MIC", "setting": "[14]", "value": "> 400", "unit": "µg/mL"},
      {"measurement": "MIC", "setting": "[17]", "value": 200, "unit": "µg/mL"}
    ]},
    {"smiles": "Cn1cc([N+](=O)[O-])cc1C(=O)NCCC#N", "values": [
      {"measurement": "MCC", "setting": "[1]", "value": "> 400", "unit": "µg/mL"},
      {"measurement": "CC50", "setting": "[19]", "value": "> 50", "unit": "µg/mL"},
      {"measurement": "MIC", "setting": "[3]", "value": 150, "unit": "µg/mL"},
      {"measurement": "MIC", "setting": "[20]", "value": "> 400", "unit": "µg/mL"},
      {"measurement": "MIC", "setting": "[18]", "value": "> 400", "unit": "µg/mL"},
      {"measurement": "MCC", "setting": "[4]", "value": "> 400", "unit": "µg/mL"},
      {"measurement": "CC50", "setting": "[5]", "value": "> 50", "unit": "µg/mL"},
      {"measurement": "K app", "setting": "[21]", "value": "< 100", "unit": "M⁻¹"},
      {"measurement": "MIC", "setting": "[6]", "value": "> 200", "unit": "µg/mL"},
      {"measurement": "MIC", "setting": "[7]", "value": "> 400", "unit": "µg/mL"},
      {"measurement": "MIC", "setting": "[8]", "value": "> 400", "unit": "µg/mL"},
      {"measurement": "MCC", "setting": "[9]", "value": ">400", "unit": "µg/mL"},
      {"measurement": "CC50", "setting": "[10]", "value": "> 50", "unit": "µg/mL"},
      {"measurement": "MIC", "setting": "[11]", "value": "> 100", "unit": "µg/mL"},
      {"measurement": "MIC", "setting": "[12]", "value": "> 400", "unit": "µg/mL"},
      {"measurement": "MIC", "setting": "[13]", "value": "> 200", "unit": "µg/mL"},
      {"measurement": "MIC", "setting": "[14]", "value": "> 100", "unit": "µg/mL"},
      {"measurement": "K app", "setting": "[16]", "value": "< 100", "unit": "M⁻¹"},
      {"measurement": "MIC", "setting": "[17]", "value": "> 100", "unit": "µg/mL"}
    ]}
  ]
}
